According to ChEMBL document CHEMBL5137109, “Tunable Cysteine-Targeting Electrophilic Heteroaromatic Warheads Induce Ferroptosis” (J Med Chem, 2022):
Blank lines part the entries; values can stand above or below the compound they belong to. Activity calls are given as the source filed them. The rule behind the calls is not given here.

Assays:
[1] = biological target: T1, Phospholipid hydroperoxide glutathione peroxidase GPX4 (Homo sapiens) (UniProt P36969); experiment: Binding affinity to GPX4 in human NCI-H522 cells at 10 uM incubated for 1 hr by Biotin-TAMRA pull down based mass spectrometry; type: cell-based
T1 sequence (whole entry): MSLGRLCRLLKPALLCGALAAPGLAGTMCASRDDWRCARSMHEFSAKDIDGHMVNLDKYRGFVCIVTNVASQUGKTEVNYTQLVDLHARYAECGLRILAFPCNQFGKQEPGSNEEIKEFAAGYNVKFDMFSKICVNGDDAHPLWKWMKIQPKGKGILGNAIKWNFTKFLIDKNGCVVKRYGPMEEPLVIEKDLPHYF
How it was run: (§1)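 Cells ~70% density, five 10 cm dishes per treatment, exposed to alkyne probe or control for 1 h at 37 °C, then lysed (NP-40/Tris). Lysate precleared on streptavidin beads 2 h at 4 °C, then CuAAC with biotin-TAMRA azide, THPTA, CuSO4 and ascorbate for 30 min at RT. Proteins MeOH/CHCl3 precipitated, enriched overnight on streptavidin, checked by in-gel fluorescence. Reduced/alkylated, trypsin-digested, nano LC-MS/MS. Filtered at 1% FDR, ≥2 unique peptides.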

[2] = system: HCT-116; experiment: Cytotoxicity against human HCT-116 cells assessed as reduction in cell viability incubated for 3 days by methylene blue staining based analysis; type: functional; conditions: HCT-116, 72 h
[3] = system: NCI-H522; experiment: Cytotoxicity against human NCI-H522 cells assessed as reduction in cell viability incubated for 3 days by methylene blue staining based analysis; type: functional; conditions: NCI-H522, 72 h
[4] = system: NCI-H522; experiment: Induction of lipid peroxidation in human NCI-H522 cells assessed as increase in C11-BODIPY oxidation at 10 uM incubated for 6 hrs by flow cytometry; type: functional, cell-based
How it was run: (§2)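 NCI-H522 cells (~70% density) plated in dishes overnight, then treated with compound or DMSO plus C11-BODIPY 581/591 (1 μM) added at treatment. After 3 h or 6 h, cells washed, trypsinized, resuspended in PBS with 2% FBS and analysed by flow cytometry (preferably 20×10³ cells). Oxidation compared with DMSO treatment.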

[5] = biological target: T2, Glutathione S-transferase omega-1 (Homo sapiens) (UniProt P78417); experiment: Binding affinity to GSTO1 in human NCI-H522 cells at 10 uM incubated for 1 hr by Biotin-TAMRA pull down based mass spectrometry; type: cell-based; how it was run: as §1
T2 sequence (whole entry): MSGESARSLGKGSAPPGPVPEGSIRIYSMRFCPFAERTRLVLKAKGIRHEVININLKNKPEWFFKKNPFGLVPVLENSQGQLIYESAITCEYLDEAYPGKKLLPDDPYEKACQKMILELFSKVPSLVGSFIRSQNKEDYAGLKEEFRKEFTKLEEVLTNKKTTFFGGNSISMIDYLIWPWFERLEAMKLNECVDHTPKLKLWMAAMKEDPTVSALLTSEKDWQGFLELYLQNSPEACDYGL

[6] = biological target: T1, Phospholipid hydroperoxide glutathione peroxidase GPX4 (Homo sapiens); experiment: Binding affinity to GPX4 in human NCI-H522 cells at 10 uM incubated for 1 hr by Biotin-TAMRA pull down based western blot analysis; type: cell-based
How it was run: (§3)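 Probe or control given to cells for 1 h at 37 °C, two 10 cm dishes per treatment. Lysates precleared with streptavidin, then clicked to biotin-TAMRA azide (20 min RT plus 10 min 37 °C). Proteins precipitated, captured overnight on streptavidin beads and washed with RIPA/PBS. Bead eluates separated on 12.5% SDS-PAGE and immunoblotted, with milk blocking, primary antibody overnight at 4 °C, HRP secondary and ECL.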

[7] = biological target: T2, Glutathione S-transferase omega-1 (Homo sapiens); experiment: Binding affinity to GSTO1 in human NCI-H522 cells at 10 uM incubated for 1 hr by Biotin-TAMRA pull down based western blot analysis; type: cell-based; how it was run: as §3
[8] = biological target: T3, Thioredoxin reductase 1, cytoplasmic (Homo sapiens) (UniProt Q16881); experiment: Binding affinity to TXRD1 in human NCI-H522 cells at 10 uM incubated for 1 hr by Biotin-TAMRA pull down based mass spectrometry; type: cell-based; how it was run: as §1
T3 sequence (whole entry): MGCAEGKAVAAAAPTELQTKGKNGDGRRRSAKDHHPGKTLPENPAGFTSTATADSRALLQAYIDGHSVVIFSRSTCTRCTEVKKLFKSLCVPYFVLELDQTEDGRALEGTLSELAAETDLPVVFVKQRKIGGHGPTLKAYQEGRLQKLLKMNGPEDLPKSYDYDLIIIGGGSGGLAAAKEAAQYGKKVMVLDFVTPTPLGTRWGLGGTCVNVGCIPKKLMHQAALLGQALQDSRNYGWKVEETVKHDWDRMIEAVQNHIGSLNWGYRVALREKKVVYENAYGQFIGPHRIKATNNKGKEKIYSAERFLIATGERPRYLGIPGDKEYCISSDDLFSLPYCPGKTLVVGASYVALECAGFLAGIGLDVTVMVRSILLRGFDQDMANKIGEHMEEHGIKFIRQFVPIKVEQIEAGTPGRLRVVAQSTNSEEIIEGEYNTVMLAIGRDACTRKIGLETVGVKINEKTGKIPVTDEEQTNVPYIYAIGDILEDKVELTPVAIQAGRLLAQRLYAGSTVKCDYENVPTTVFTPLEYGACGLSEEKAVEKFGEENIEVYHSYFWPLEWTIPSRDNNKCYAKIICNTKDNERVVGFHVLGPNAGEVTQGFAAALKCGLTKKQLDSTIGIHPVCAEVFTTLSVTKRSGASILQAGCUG

[9] = biological target: T1, Phospholipid hydroperoxide glutathione peroxidase GPX4 (Homo sapiens); experiment: Binding affinity to GPX4 in human NCI-H522 cells assessed as increase in aggregation temperature at 0.5 uM incubated for 1 hr by CETSA analysis; type: cell-based
How it was run: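 Cells ~80% confluent treated 1 h (vehicle DMSO 0.1% v/v), trypsinized, washed, resuspended in PBS and aliquots heated at temperatures between 43–67 °C for 3 min. Cells then pelleted and lysed in NP-40/Tris buffer. Soluble fraction analysed by SDS-PAGE and western blot, and aggregation temperature compared with DMSO. Mean ± SD, n = 3, t-test.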

[10] = system: NCI-H522; experiment: Induction of lipid peroxidation in human NCI-H522 cells assessed as increase in C11-BODIPY oxidation at 0.5 uM incubated for 3 hrs by flow cytometry; type: functional, cell-based; how it was run: as §2
[11] = system: NCI-H522; experiment: Cytotoxicity against human NCI-H522 cells assessed as reduction in cell viability incubated for 3 days in presence of ferroptosis inhibitor, liproxstatin-1 by methylene blue staining based analysis; type: functional; conditions: NCI-H522, 72 h
How it was run: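 NCI-H522 cells seeded at 25×10³/well (n=3), adhered overnight, then exposed to compound with or without liproxstatin-1 (0.25 μM). After 3 days, methylene blue staining with HCl elution and A668. Results given as % relative to DMSO control, mean ± SD, n=3, one-way ANOVA. Fold change is IC50 (with liproxstatin-1)/IC50 (alone).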

[12] = Ratio of IC50 for cytotoxicity against human NCI-H522 cells in presence of ferroptosis inhibitor, liproxstatin-1 to IC50 for cytotoxicity against human NCI-H522 cells; type: functional
How it was run: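 NCI-H522 cells, 25*10³/well (n=3), plated overnight, treated with compound with or without Liproxstatin-1 (0.25 μM). After 3 days, methylene blue in 50% ethanol fix/stain 30 min RT, dye dissolved in 0.1N HCl, A668. Fold change = IC₅₀ with Liproxstatin-1 / IC₅₀ without.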

[13] = system: HT-1080; experiment: Cytotoxicity against human HT-1080 cells assessed as reduction in cell viability incubated for 3 days by methylene blue staining based analysis; type: functional; conditions: HT-1080, 72 h
[14] = system: MDA-MB-468; experiment: Cytotoxicity against human MDA-MB-468 cells assessed as reduction in cell viability incubated for 3 days by methylene blue staining based analysis; type: functional; conditions: MDA-MB-468, 72 h
[15] = system: MDA-MB-231; experiment: Cytotoxicity against human MDA-MB-231 cells assessed as reduction in cell viability incubated for 3 days by methylene blue staining based analysis; type: functional; conditions: MDA-MB-231, 72 h
[16] = system: HeLa; experiment: Cytotoxicity against human HeLa cells assessed as reduction in cell viability incubated for 3 days by methylene blue staining based analysis; type: functional; conditions: 72 h
[17] = system: U2OS; experiment: Cytotoxicity against human U2OS cells assessed as reduction in cell viability incubated for 3 days by methylene blue staining based analysis; type: functional; conditions: 72 h
[18] = Cytotoxicity against human WI-38 cells assessed as reduction in cell viability incubated for 3 days by methylene blue staining based analysis; type: toxicity
[19] = Cytotoxicity against mouse MEF cells assessed as reduction in cell viability incubated for 3 days by methylene blue staining based analysis; type: toxicity
[20] = Selectivity ratio of IC50 for human HCT-116 cells to IC50 for human NCI-H522 cells by methylene blue staining based analysis; type: functional
[21] = system: NCI-H522; experiment: Induction of lipid peroxidation in human NCI-H522 cells assessed as increase in C11-BODIPY oxidation at 5 uM incubated for 6 hrs by flow cytometry relative to control; type: functional
How it was run: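 NCI-H522 cells at ~70% density, plated overnight, treated with compound or DMSO together with C11-BODIPY 581/591 (1 μM) for 3 h or 6 h. Cells then PBS-washed, trypsinised, resuspended in PBS with 2% FBS and read by flow cytometry, preferably 20*10³ cells. Oxidation compared with DMSO treatment.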

[22] = system: NCI-H522; experiment: Cytotoxicity against human NCI-H522 cells assessed as time required to cause 50% irreversible cell death treated with compound followed by washing for every 30 mins for 6 hrs by methylene blue staining based analysis; type: functional
How it was run: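 NCI-H522 cells, 5*10³/well (n=3), plated overnight, then treated with compound or DMSO. Wells washed immediately after treatment and then at 30-min intervals up to 6 h; last wells not washed. Methylene blue in 50% ethanol fix/stain 30 min RT, dye dissolved in 0.1N HCl, A668. Each point taken as % survival of matching DMSO-treated cells.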

[23] = biological target: T3, Thioredoxin reductase 1, cytoplasmic (Homo sapiens); experiment: Binding affinity to TXRD1 in human NCI-H522 cells at 10 uM incubated for 1 hr by Biotin-TAMRA pull down based western blot analysis; type: cell-based; how it was run: as §3

Activity [1]: Active
Activity [5]: Active
Activity [6]: Active
Activity [7]: Active
Activity [8]: Active
SMILES: C#CCNC(=O)c1csc(C#C)n1
IC50 [2]: 19200 nM
IC50 [3]: 2100 nM
Activity [4]: Active

SMILES: C#Cc1nc(C(=O)N2CCN(C(c3ccc(Cl)cc3)c3ccc(Cl)cc3)CC2)cs1
IC50 [2]: > 1000 nM
IC50 [3]: 17 nM
deltaT [9]: 7 °C
Activity [10]: Active
IC50 [11]: 7890 nM
Ratio IC50 [12]: 464.353
IC50 [13]: 19 nM
IC50 [14]: 84 nM
IC50 [15]: 21 nM
IC50 [16]: 242 nM
IC50 [17]: 367 nM
IC50 at 3 days [18]: 22 nM
IC50 at 3 days [19]: 10 nM

SMILES: C#Cc1nc2ccccc2s1
IC50 [2]: 19600 nM
IC50 [3]: 860 nM
Ratio IC50 [20]: 22.8
fold change (FC) [21]: >5
IT50 [22]: 1.7 h

Activity [23]: Active
SMILES: C#CCNC(=O)c1csc(C#Cc2ccccc2)n1
IC50 [2]: > 40000 nM
IC50 [3]: > 40000 nM
